Only some compounds are listed: those with a hit (about 1.5% of all), similar ones and a draw of the others.
Cardio protect: cardioprotection against H2O2-induced cell death, primary screen, uHTS, H9c2 cells, ATPLite luminescence. H9c2 cardiomyocytes, H2O2 injury protection, 2 h. protection from H2O2 cell death, % at 20 µM. 360,000 compounds, 0.63% hits. AID 588492, 2011;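 active = compounds giving at least 50% protection of heart cells from peroxide-induced death in the single-dose screen, raw or plate-pattern-corrected value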
Rin1 Abl inh: inhibitors of Rin1-Abl protein binding, primary screen, biochemical, TR-FRET | Tyrosine-protein kinase ABL1 (Homo sapiens) + Ras and Rab interactor 1 (Homo sapiens), … | inhibition, % at 7.35 µM | 360,000 compounds, 0.4% hits; in the data active = inhibition above about 5%, passing the limit was not always enough
PKA-R2B activ: activators of PKA-R2B holoenzyme, primary screen, biochemical, fluorescence polarization, Cy5-IP20, human; activation, % at 11.4 µM; PKA-R2B holoenzyme dissociation; R2B truncated from residue 108, S112A mutant; 0% DMSO only, 100% 113 µM cGMP; cAMP-dependent protein kinase catalytic subunit beta (Homo sapiens) + cAMP-dependent …; AID 504700, 2011; 340,000 compounds, 0.079% hits;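 active = activation above a cutoff set at the mean over all compounds plus 3 SD, cut at about 18% in these data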;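 also: higher means more holoenzyme dissociation and a rise in polarization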
Target sequence (P31323 whole entry, looked up, other chains not shown, the tested form may be a part): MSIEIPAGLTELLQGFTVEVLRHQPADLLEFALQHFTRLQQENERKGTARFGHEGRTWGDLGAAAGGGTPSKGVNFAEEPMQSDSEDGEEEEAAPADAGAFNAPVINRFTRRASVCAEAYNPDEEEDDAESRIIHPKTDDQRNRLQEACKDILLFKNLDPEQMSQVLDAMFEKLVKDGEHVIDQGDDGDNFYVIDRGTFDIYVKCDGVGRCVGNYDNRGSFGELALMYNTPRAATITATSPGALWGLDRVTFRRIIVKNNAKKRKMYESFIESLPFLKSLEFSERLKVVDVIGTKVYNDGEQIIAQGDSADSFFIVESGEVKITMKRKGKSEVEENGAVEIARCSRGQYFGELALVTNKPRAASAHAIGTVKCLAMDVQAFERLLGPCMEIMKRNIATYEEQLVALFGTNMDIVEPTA
PKA-R1A activ: activators of PKA-R1A holoenzyme, primary screen, biochemical, fluorescence polarization, Cy5-IP20, bovine R1A, mouse PKAc | PKA-R1A dissociation; scaled: DMSO 0%, 113 µM cGMP 100% | cAMP-dependent protein kinase type I-alpha regulatory subunit (Bos taurus) + … | 340,000 compounds, 0.083% hits | activation, % at 11.4 µM;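 active = percent activation above the mean of all tested compounds plus 3 SD, cut at about 19% in these data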;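 also: higher means more PKAc released from R1A so a rise in polarization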
Tb MetRS inh: T. brucei MetRS inhibitors, primary screen, biochemical, luminescence | inhibition, % at 11.9 µM | AID 624268, 2012 | 360,000 compounds, 0.4% hits | purified T. brucei MetRS, ATP depletion, Kinase-Glo luminescence | methionyl-tRNA synthetase (Trypanosoma brucei brucei);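 active = inhibition above a per-plate cutoff of the control wells' mean inhibition plus 3 SD, cut at about 5.5% in these data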
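Material – parasite MetRS enzyme · Medium – HEPES-MgCl2-KCl buffer plus DTT, spermine, BSA, pyrophosphatase · Reagent – ATP, methionine and E. coli bulk tRNA substrates · Times – 15 min enzyme-compound preincubation, 2 h reaction, 10 min detection, 25 °C · Measured by – luminescence of leftover ATP · Evaluation – percent inhibition relative to median high and low control wells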
TbMetRS confirm: T. brucei MetRS inhibitors, confirmation, biochemical, luminescence. inhibition, % at 11.9 µM. shares compounds with Tb MetRS inh. AID 624412, 2012. 1,400 compounds, 93% hits. T. brucei MetRS enzyme, luminescence (ATP depletion); in the data active = inhibition above about 7%
Jurkat tox: Jurkat T cell cytotoxicity, cytotoxicity control for T. brucei MetRS inhibitor project, luminescence, high throughput. shares compounds with Tb MetRS inh. Jurkat cells viability, ATP luminescence. inhibition, % at 8.3 µM. 1,400 compounds, 12% hits. AID 624413, 2012; in the data active = inhibition above about 15%
TbMetRS FP orth: T. brucei MetRS inhibitors, orthogonal assay for T. brucei MetRS inhibitor project, biochemical, fluorescence polarization; shares compounds with Tb MetRS inh; purified T. brucei MetRS; inhibition, % at 11.9 µM; 1,400 compounds, 44% hits; AID 651607, 2012; in the data active = inhibition above about 17%
Of the large screens only hits and unclear results are named; the others gave an inactive call (follow-up assays come after a bar, where shown).

C=CCc1cccc(CNc2nc3ccccc3n2C)c1O	Tb MetRS inh 28 | TbMetRS confirm 46 | Jurkat tox inactive | TbMetRS FP orth 26
COc1ccc(N(C(=O)c2snc(C(N)=O)c2N)C(C(=O)NC2CCCCC2)c2ccc(F)cc2)c(OC)c1 (stereo unspecified)	none
CCN(CC)c1ccc(-n2c(O)c(C=C3N=c4ccccc4=N3)sc2=S)cc1	none
Clc1ccc(CN=C2Nc3ccccc3CS2)cc1	Tb MetRS inh 12 | TbMetRS confirm 25 | Jurkat tox inactive | TbMetRS FP orth inactive
COCCn1nnnc1CN(Cc1cccnc1)Cc1cc2cc(OC)ccc2[nH]c1=O	none
COc1ccc2[nH]c(=O)c(CN(C(=O)NC3CCCCC3)C3CCCCC3)cc2c1	Tb MetRS inh 7.0 | TbMetRS confirm 37 | Jurkat tox 18 | TbMetRS FP orth inactive
Cc1cc(NS(=O)(=O)c2ccc(NC(=O)CSc3nc4ncc(Br)cc4[nH]3)cc2)nc(C)n1	Tb MetRS inh 6.1 | TbMetRS confirm 14 | Jurkat tox inactive | TbMetRS FP orth inactive
CCNC(=O)CC1SC(=Nc2ccc(C)c([N+](=O)[O-])c2)N(C)C1=O (stereo unspecified)	none (no result: PKA-R2B activ, PKA-R1A activ)
Nc1cc(C(=O)OCC(=O)NCCNC(=O)COC(=O)c2ccc(Cl)c(N)c2)ccc1Cl	Tb MetRS inh 11 | TbMetRS confirm 30 | Jurkat tox inactive | TbMetRS FP orth inactive
CC(C)(C)c1nnc(N/N=C/c2ccccc2)n(N)c1=O	none
Cn1nnc(NCc2cc(Br)ccc2OCc2ccccc2F)n1	Tb MetRS inh 20 | TbMetRS confirm 24 | Jurkat tox inactive | TbMetRS FP orth inactive
O=C(NCc1cc(Cl)cc(Cl)c1)c1csc([C@@H]2C[C@H](O)[C@@H](CO)O2)n1	Tb MetRS inh 22 (no result: PKA-R2B activ, PKA-R1A activ) | TbMetRS confirm 60 | Jurkat tox inactive | TbMetRS FP orth 35
Cc1[nH]c2ccccc2c1C(=O)C(=O)NCCc1ccc(S(N)(=O)=O)cc1	Tb MetRS inh 49.7 | TbMetRS confirm 65.9 | Jurkat tox inactive | TbMetRS FP orth 44.6
O=C1CC(SCc2nc3ccccc3[nH]2)C(=O)N1c1ccc(Cl)cc1 (stereo unspecified)	Tb MetRS inh 5.7 | TbMetRS confirm 5.7 | Jurkat tox inactive | TbMetRS FP orth inactive
O=C(Cn1cc(C(=O)c2cccs2)c2ccccc21)NCc1ccc2c(c1)OCO2	Tb MetRS inh 21.1 | TbMetRS confirm 35.0 | Jurkat tox inactive | TbMetRS FP orth inactive
COc1cccc(CN=C2Nc3ccccc3CS2)c1	Tb MetRS inh 6.1 | TbMetRS confirm 11 | Jurkat tox inactive | TbMetRS FP orth inactive
Cc1ccc2[nH]c3c(N4CCN(Cc5ccccc5)CC4)ncnc3c2c1	Tb MetRS inh 8.1 | TbMetRS confirm 18 | Jurkat tox 15 | TbMetRS FP orth inactive
COc1ccc(C2Nc3ccccc3C(=O)N2C2CCCCC2)cc1 (stereo unspecified)	none
Clc1ccc2[nH]c3c(NCCCN4CCOCC4)ncnc3c2c1	Tb MetRS inh 45 | TbMetRS confirm 56 | Jurkat tox inactive | TbMetRS FP orth 48
O=C1CCCN1CCCNc1ncnc2c1[nH]c1ccc(Cl)cc12	Tb MetRS inh 62 | TbMetRS confirm 71 | Jurkat tox inactive | TbMetRS FP orth 51
CC(C)(C)C1c2[nH]c3ccccc3c2CCN1Cc1cccc(OCCO)c1 (stereo unspecified)	Tb MetRS inh 9.1 | TbMetRS confirm 7.1 | Jurkat tox inactive | TbMetRS FP orth inactive
O=C(/C(=C/c1ccc(Cl)cc1)c1nc2ccccc2[nH]1)c1ccccc1	Tb MetRS inh 6.6 | TbMetRS confirm inactive | Jurkat tox 98 | TbMetRS FP orth inactive
COc1ccc(-c2nc(CS(=O)(=O)CC(=O)Nc3ccc(Cl)cc3)c(C)o2)cc1	Tb MetRS inh 12 | TbMetRS confirm 34 | Jurkat tox 46 | TbMetRS FP orth 26
O=C1CC(SCc2nc3ccccc3[nH]2)C(=O)N1c1ccc(F)c(Cl)c1 (stereo unspecified)	Tb MetRS inh 29 | TbMetRS confirm 21 | Jurkat tox inactive | TbMetRS FP orth inactive
CCOC(=O)c1cc(S(=O)(=O)NCC2CCN(Cc3cccc(C)c3)CC2)cn1C	none
Brc1cccc(OCCCCN2CCCCC2)c1	none
OCCCNc1ncnc2c1[nH]c1ccccc12	Tb MetRS inh 22 | TbMetRS confirm 39 | Jurkat tox inactive | TbMetRS FP orth 23
COc1ccc(S(=O)(=O)NC(=O)C2(C)CCN2C(=O)C2CC2)cc1 (stereo unspecified)	Tb MetRS inh 11 (no result: PKA-R2B activ, PKA-R1A activ) | TbMetRS confirm 5.8 | Jurkat tox inactive | TbMetRS FP orth inactive
Oc1ccc(Cl)cc1CNc1cnc2ccccc2c1	Tb MetRS inh 13 | TbMetRS confirm 14 | Jurkat tox 30 | TbMetRS FP orth inactive
O=C(O)c1ccc(-n2c(O)c(C=C3N=c4ccccc4=N3)sc2=S)cc1	Tb MetRS inh 7.8 | TbMetRS confirm 33 | Jurkat tox inactive | TbMetRS FP orth inactive
OCC1(CCOc2ccccc2)CCN(Cc2nc3ccc(F)cc3[nH]2)CC1	Tb MetRS inh 7.5 | TbMetRS confirm 21 | Jurkat tox inactive | TbMetRS FP orth inactive
O=C(Nc1ccc(OCc2ccccc2)cc1)Nc1nnc([C@@H]2C[C@H](O)[C@@H](CO)O2)s1	none (no result: PKA-R2B activ, PKA-R1A activ)
C=CCc1cccc(CNc2cnc3ccccc3c2)c1O	Tb MetRS inh 6.0 | TbMetRS confirm 12 | Jurkat tox 31 | TbMetRS FP orth inactive
CC(=O)c1ccc(N2CCN(C(=O)CCCn3c(=O)[nH]c4ccccc4c3=O)CC2)cc1	Tb MetRS inh 23 | TbMetRS confirm 32 | Jurkat tox inactive | TbMetRS FP orth inactive
CC1(C)NC(=O)N(CCC(=O)Nc2cc(C(F)(F)F)ccc2Cl)C1=O	none
Cc1cccc2nc(CSc3nc4ccccc4[nH]3)cn12	none
Cc1cccc(NC(=O)COC(=O)Cc2cccs2)c1C	none
O=C(CCn1cnc(-c2ccccc2)c1-c1ccccc1)N/N=C/c1ccc(O)cc1	none
O=c1c(O)c(-c2ccccc2)oc2ccccc12	none

Compound activity (PubChem BioAssay)
